This passage reports GI50 and IC50 results from ChEMBL document CHEMBL1268845, “A convenient synthesis and molecular modeling study of novel purine and pyrimidine derivatives as CDK2/cyclin A3 inhibitors” (Bioorg Med Chem, 2010).

Structures are written as SMILES.

Test system in one assay: not listed separately
Nature of the assay: Cytotoxicity against mouse EAC cells after 48 hrs. The format is functional. The conditions noted are these: Ehrlich. The method in brief: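 EAC cells were harvested by needle aspiration of ascitic fluid from pre-inoculated female Swiss albino mice and maintained by weekly intraperitoneal transplantation. They were suspended in saline at 2.5 × 10^6 per mL and exposed for 48 h to serial dilutions from 10^-9 to 10^-4 M in DMSO/saline. The read-out was GI50.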
Compound `COc1cc(/C=N/c2c(C#N)nc(=O)[nH]c2NS(=O)(=O)c2ccc(C)cc2)cc(OC)c1` had a GI50 of 19 µM.

For `COc1cccc(/C=N/c2c(C#N)nc(=O)[nH]c2NS(=O)(=O)c2ccc(C)cc2)c1OC`, the GI50 came out at 21 µM.

With `Cc1ccc(S(=O)(=O)NC(=O)N/C(C#N)=C(\N)C#N)cc1`, growth was halved (GI50) at 12 µM.

In turn, `Cc1ccc(S(=O)(=O)NC(=N)c2[nH]c(=O)[nH]c2C#N)cc1` yielded a GI50 of 28 µM.

Regarding `Cc1ccc(S(=O)(=O)n2c3c([nH]c2=O)C(C(N)=O)=NC(C)(C)N3)cc1`, the GI50 was 15 µM.

Consider `CC(=O)CC1(C)N=C(C(N)=O)c2[nH]c(=O)n(S(=O)(=O)c3ccc(C)cc3)c2N1` (stereo unspecified), for which growth was halved (GI50) at 16 µM.

The compound `COc1ccc(/C=N/C(C#N)=C(/C#N)NC(=O)NS(=O)(=O)c2ccc(C)cc2)cc1` came in with a GI50 of 10 µM.

`COc1cc(OC)c(/C=N/C(C#N)=C(/C#N)NC(=O)NS(=O)(=O)c2ccc(C)cc2)c(OC)c1` gave a 50% growth inhibitory concentration (GI50) of 26 µM.

On to `COc1cc(/C=N/C(C#N)=C(/C#N)NC(=O)NS(=O)(=O)c2ccc(C)cc2)cc(OC)c1`, for which the GI50 turned out to be 25 µM.

Compound `COc1cccc(/C=N/C(C#N)=C(/C#N)NC(=O)NS(=O)(=O)c2ccc(C)cc2)c1OC` yielded a GI50 of 27 µM.

`COc1ccc(/C=N/c2c(C#N)nc(=O)[nH]c2NS(=O)(=O)c2ccc(C)cc2)cc1` came in with a GI50 of 17 µM.

As for `COc1cc(OC)c(/C=N/c2c(C#N)nc(=O)[nH]c2NS(=O)(=O)c2ccc(C)cc2)c(OC)c1`, the GI50 stood at 16 µM.

In turn, `Nc1nc(OC[C@H]2CCC(=O)N2)c2nc[nH]c2n1` registered a GI50 of 18 µM.

Another assay deals with CDK2/cyclin A3 (Marthasterias glacialis). Briefly: Inhibition of starfish CDK2/cyclin A3 by ELISA.
Details: not given
Turning to `COc1cc(/C=N/c2c(C#N)nc(=O)[nH]c2NS(=O)(=O)c2ccc(C)cc2)cc(OC)c1`, inhibition was half-maximal at 35 µM (IC50).

In turn, `COc1cccc(/C=N/c2c(C#N)nc(=O)[nH]c2NS(=O)(=O)c2ccc(C)cc2)c1OC` showed an IC50 of 36 µM.

The compound `Cc1ccc(S(=O)(=O)NC(=O)N/C(C#N)=C(\N)C#N)cc1` had an IC50 of 32 µM.

`Cc1ccc(S(=O)(=O)NC(=N)c2[nH]c(=O)[nH]c2C#N)cc1` gave an IC50 of 45 µM.

Take `Cc1ccc(S(=O)(=O)n2c3c([nH]c2=O)C(C(N)=O)=NC(C)(C)N3)cc1`: the IC50 amounted to 14 µM.

In the case of `CC(=O)CC1(C)N=C(C(N)=O)c2[nH]c(=O)n(S(=O)(=O)c3ccc(C)cc3)c2N1` (stereo unspecified), the IC50 was found to be 13 µM.

Consider `COc1ccc(/C=N/C(C#N)=C(/C#N)NC(=O)NS(=O)(=O)c2ccc(C)cc2)cc1`, for which the IC50 is 39 µM.

Take `COc1cc(OC)c(/C=N/C(C#N)=C(/C#N)NC(=O)NS(=O)(=O)c2ccc(C)cc2)c(OC)c1`: it took 38 µM to reach half-maximal inhibition (IC50).

Compound `COc1cc(/C=N/C(C#N)=C(/C#N)NC(=O)NS(=O)(=O)c2ccc(C)cc2)cc(OC)c1` displayed an IC50 of 42 µM.

In turn, `COc1cccc(/C=N/C(C#N)=C(/C#N)NC(=O)NS(=O)(=O)c2ccc(C)cc2)c1OC` had an IC50 of 43 µM.

As to `COc1ccc(/C=N/c2c(C#N)nc(=O)[nH]c2NS(=O)(=O)c2ccc(C)cc2)cc1`, half-maximal inhibition (IC50) was put at 39 µM.

Regarding `COc1cc(OC)c(/C=N/c2c(C#N)nc(=O)[nH]c2NS(=O)(=O)c2ccc(C)cc2)c(OC)c1`, the midpoint of inhibition, the IC50, lay at 38 µM.

The compound `Nc1nc(OC[C@H]2CCC(=O)N2)c2nc[nH]c2n1` registered an IC50 of 35 µM.
